# Measured values published in PMC11904481 (ESMO Open, 2025).
# How the values were obtained:
# [1] = system: patients with locally advanced unresectable or metastatic, relapsed and/or refractory nonhematological malignancies; assay: Phase I clinical activity; type: in vivo, human
# In short: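 Open-label multicenter dose escalation in adults with MAPK-altered or 11q-AMP solid tumors. The test compound was given i.v. on three schedules: weekly per 28-day cycle at 0.45-5.4 mg/kg (1-2 h infusion) or 4.8-9.6 mg/kg (4 h); or on days 1, 4, 8 (±11, 15) per 21-day cycle at 3.6-11.3 mg/kg. Investigator assessed response by RECIST v1.1. Evaluable patients had ≥1 dose plus baseline and ≥1 post-treatment tumor assessment.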
# ERK1/2 = details: cell lines; cited from earlier work
smiles,measurement,setting,value
O=C1Nc2cc3[nH]nc(-c4ccncc4)c3cc2CN1Cc1ccccc1 [KO-947],best overall response,[1]; all schedules,stable disease
same,complete or partial responses,[1]; all schedules,No complete or partial responses
same,patients discontinued owing to disease progression,[1]; schedule 3,67%
same,stable disease as best overall response,[1]; schedule 3,37%
same,stable disease as best overall response,[1]; schedules 1 and 2,15%
same,inhibition of signaling following washout,ERK1/2,> 4 h
